{
  "source": "ChEMBL document CHEMBL5678801",
  "about": "“A benzothiophene inhibitor of mitogen-activated protein kinase-activated protein kinase 2 inhibits tumor necrosis factor alpha production and has oral anti-inflammatory efficacy in acute and chronic models of inflammation” (J Pharmacol Exp Ther, 2010)",
  "key": {"[1]": {"assay": "Inhibition of recombinant RSK1/2/3/4 (unknown origin) using KKKALSRQLSVAA as substrate incubated for 1 hr followed by substrate addition in presence of ATP", "design": "species or system Homo sapiens", "summary_of_the_method": "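MAPKAP family kinases were activated by p38α (1:50 molar, 250 μM ATP, 1 h, 30°C). Assays ran in 20 mM HEPES pH 7.5, 10 mM MgCl2, 1 mM DTT, 0.01% BSA, 0.0005% Tween-20, at MgATP fixed at each enzyme's Km(app). The 33P-labelled product peptide was separated by ion exchange. Duplicate experiments. MSK1 (367-802) and MSK2 (351-772) were N-terminal 6xHis constructs from Sf9 cells.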"}, "[2]": {"assay": "Inhibition of IL-8 production in LPS induced human PBMC cells preincubated with compound for 1 hr followed by LPS induction and measured after 16 hrs by MSD analysis", "assay_type": "functional, cell-based", "summary_of_the_method": "(§1)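 Human PBMCs were pretreated with compound for 1 h (<1% DMSO final), then stimulated with LPS 100 ng/ml at 37°C. Cytokines in culture media were read by MSD 4-plex: TNFα at 4 h; IL-1β, IL-6 and IL-8 at 16 h. Data are means ±S.E.M. of two independent experiments in duplicate, three donors. IC50 by 4-parameter nonlinear regression.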"}, "[3]": {"target": "T1, Tyrosine-protein kinase Mer (Homo sapiens, UniProt Q12866)", "T1 sequence (Q12866 whole entry)": "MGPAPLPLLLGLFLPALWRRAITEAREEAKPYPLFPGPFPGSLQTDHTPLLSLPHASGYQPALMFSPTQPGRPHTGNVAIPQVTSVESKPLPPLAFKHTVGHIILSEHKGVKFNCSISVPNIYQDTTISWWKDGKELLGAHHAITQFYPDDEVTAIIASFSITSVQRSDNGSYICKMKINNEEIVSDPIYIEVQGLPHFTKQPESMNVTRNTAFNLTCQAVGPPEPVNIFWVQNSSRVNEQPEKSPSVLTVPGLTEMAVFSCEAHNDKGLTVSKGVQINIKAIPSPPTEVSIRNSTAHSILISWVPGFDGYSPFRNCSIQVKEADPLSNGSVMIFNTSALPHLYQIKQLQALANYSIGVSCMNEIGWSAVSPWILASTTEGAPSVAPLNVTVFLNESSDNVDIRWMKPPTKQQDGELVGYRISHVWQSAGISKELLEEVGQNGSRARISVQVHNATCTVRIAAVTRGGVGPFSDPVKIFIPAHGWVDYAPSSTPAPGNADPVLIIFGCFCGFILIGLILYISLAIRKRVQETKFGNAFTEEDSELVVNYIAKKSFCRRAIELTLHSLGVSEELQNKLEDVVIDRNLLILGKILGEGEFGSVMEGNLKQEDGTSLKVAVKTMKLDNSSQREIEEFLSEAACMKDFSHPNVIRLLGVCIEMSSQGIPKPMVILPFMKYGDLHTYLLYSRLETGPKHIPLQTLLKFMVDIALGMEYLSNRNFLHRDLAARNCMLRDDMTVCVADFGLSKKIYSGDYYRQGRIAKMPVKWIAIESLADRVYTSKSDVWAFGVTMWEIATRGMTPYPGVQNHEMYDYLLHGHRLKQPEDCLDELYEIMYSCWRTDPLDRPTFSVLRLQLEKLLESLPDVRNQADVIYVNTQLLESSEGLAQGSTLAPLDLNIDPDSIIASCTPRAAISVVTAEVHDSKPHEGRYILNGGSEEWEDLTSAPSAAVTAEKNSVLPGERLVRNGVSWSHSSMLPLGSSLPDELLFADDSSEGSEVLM", "assay": "Inhibition of Mer (unknown origin)", "summary_of_the_method": "(§2)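 Kinase panel: 200 kinases were first screened at 1 μM inhibitor for percent inhibition. Those above 50% inhibition were then titrated for IC50. MgATP was fixed at the Km(app) determined for each enzyme.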"}, "[4]": {"assay": "Plasma protein binding in human", "assay_type": "ADME, cell-free", "settings": "read-out: PPB (converted)", "summary_of_the_method": "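Binding to rat and human plasma was measured in vitro by ultracentrifugation.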"}, "[5]": {"target": "T2, MAP kinase-activated protein kinase 2 (Homo sapiens, UniProt P49137)"}, "[6]": {"assay": "Half life in Sprague-Dawley rat measured upto 24 hrs by […] analysis", "assay_type": "ADME", "settings": "in vivo", "summary_of_the_method": "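Male Sprague-Dawley rats (275-300 g), carotid-catheterized and acclimated overnight. Dosing was i.v. at 1 mpk (n=2) in 70% saline/20% PEG-400/10% ethanol, or oral at 3 mpk (n=3) as a suspension in 0.5% HPMC/Tween. Plasma drug was measured by LC-MS/MS. Cmax and Tmax were read from individual profiles. t½ came from the terminal log-linear slope and AUC by the linear trapezoidal rule. CL = dose/AUC0-∞, Vdss = CL×MRT, F = dose-normalized AUC po/iv.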"}, "[7]": {"target": "T2, MAP kinase-activated protein kinase 2", "assay": "Binding affinity to recombinant N-terminal truncated MK2 (45 to 371 residues) (unknown origin) expressed in Escherichia coli assessed as dissociation constant measured after 15 mins by surface plasmon resonance spectroscopy analysis", "summary_of_the_method": "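SPR on biotinylated MK2 captured on a streptavidin-coated CM5 chip, at 25°C. Running buffer was 10 mM HEPES, 150 mM NaCl, 0.005% P20, flowing at 60 μl/min. Compound at 1-100 nM was injected for 4 min, then dissociation was followed for 15 min. Real-time binding kinetics were recorded.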"}, "[8]": {"assay": "Antiinflammatory activity in human PBMC cells assessed as inhibition of LPS induced IL-8 production preincubated for 1 hr followed by LPS stimulation and measured after 16 hrs by MSD analysis", "assay_type": "functional, cell-based", "summary_of_the_method": "as §1"}, "[9]": {"target": "T3, Serine/threonine-protein kinase BRSK2 (Homo sapiens, UniProt Q8IWQ3)", "T3 sequence (Q8IWQ3 whole entry)": "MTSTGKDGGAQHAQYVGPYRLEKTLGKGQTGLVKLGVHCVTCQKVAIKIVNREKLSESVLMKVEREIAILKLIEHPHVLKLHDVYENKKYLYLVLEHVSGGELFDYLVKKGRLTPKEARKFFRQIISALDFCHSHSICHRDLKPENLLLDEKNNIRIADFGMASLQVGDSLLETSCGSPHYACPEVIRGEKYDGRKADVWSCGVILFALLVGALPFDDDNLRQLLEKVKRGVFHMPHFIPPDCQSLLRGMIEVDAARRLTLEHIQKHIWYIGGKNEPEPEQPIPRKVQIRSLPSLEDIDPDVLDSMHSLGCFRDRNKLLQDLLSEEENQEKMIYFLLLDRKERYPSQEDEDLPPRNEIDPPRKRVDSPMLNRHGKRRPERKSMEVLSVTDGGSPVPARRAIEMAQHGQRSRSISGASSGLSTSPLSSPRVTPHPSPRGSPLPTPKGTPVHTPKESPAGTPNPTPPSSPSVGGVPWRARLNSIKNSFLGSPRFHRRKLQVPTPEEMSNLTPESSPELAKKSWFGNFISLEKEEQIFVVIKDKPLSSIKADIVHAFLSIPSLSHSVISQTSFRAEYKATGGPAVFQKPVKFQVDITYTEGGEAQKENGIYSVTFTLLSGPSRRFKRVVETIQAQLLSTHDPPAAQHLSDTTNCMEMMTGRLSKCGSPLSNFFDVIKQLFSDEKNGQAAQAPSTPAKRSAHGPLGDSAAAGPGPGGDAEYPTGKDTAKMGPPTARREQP", "assay": "Inhibition of BrSK2 (unknown origin)", "summary_of_the_method": "as §2"}},
  "data": [
    {"molecule": "Cc1ccc(-c2ccc3c(ccc4sc5c(c43)NC[C@@H](C)NC5=O)n2)cn1", "values": [
      {"measurement": "IC50", "setting": "[1]", "result": "> 1000", "unit": "nM"},
      {"measurement": "IC50", "setting": "[2]", "result": 2090, "unit": "nM"},
      {"measurement": "IC50", "setting": "[3]", "result": 76, "unit": "nM"},
      {"measurement": "fraction unbound", "setting": "[4]", "result": 0.064},
      {"measurement": "fIC50", "setting": "[5]", "result": 126, "unit": "nM"},
      {"measurement": "half-life", "setting": "[6]", "result": 9.1, "unit": "h"},
      {"measurement": "Kd", "setting": "[7]", "result": 5.9, "unit": "nM"},
      {"measurement": "IC50", "setting": "[8]", "result": 2590, "unit": "nM"},
      {"measurement": "IC50", "setting": "[9]", "result": 90, "unit": "nM"}
    ]}
  ]
}
